How the values were obtained:
[1] = molecular target: T1, Tyrosine-protein phosphatase non-receptor type 2 (Homo sapiens, UniProt P17706); test: Inhibition of His-tagged TC-PTP (unknown origin) expressed in Escherichia coli BL21 cells using para-nitrophenyl phosphate as substrate incubated for 5 to 10 mins by microplate reader based spectrophotometric analysis
T1 sequence (P17706 whole entry): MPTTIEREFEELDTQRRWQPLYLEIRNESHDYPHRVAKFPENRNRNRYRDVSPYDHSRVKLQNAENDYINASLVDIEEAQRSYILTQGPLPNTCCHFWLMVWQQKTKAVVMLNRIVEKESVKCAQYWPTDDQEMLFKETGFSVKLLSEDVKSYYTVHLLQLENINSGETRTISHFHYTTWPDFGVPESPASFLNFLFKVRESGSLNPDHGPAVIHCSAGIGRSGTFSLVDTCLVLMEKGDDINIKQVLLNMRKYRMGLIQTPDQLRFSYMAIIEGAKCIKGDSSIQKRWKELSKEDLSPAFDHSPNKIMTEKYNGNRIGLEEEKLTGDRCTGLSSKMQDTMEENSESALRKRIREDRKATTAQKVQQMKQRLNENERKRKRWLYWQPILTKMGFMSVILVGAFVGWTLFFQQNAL

[2] = molecular target: T2, Low molecular weight phosphotyrosine protein phosphatase (Homo sapiens, UniProt P24666); test: Inhibition of His-tagged LMW-PTP isoform A (unknown origin) expressed in Escherichia coli BL21 cells using para-nitrophenyl phosphate as substrate incubated for 5 to 10 mins by microplate reader based spectrophotometric analysis
T2 sequence (P24666 whole entry): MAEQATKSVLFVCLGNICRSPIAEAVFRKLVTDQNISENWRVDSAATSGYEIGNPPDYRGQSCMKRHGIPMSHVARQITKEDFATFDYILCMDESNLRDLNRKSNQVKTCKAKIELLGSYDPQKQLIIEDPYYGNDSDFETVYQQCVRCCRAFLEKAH

[3] = molecular target: T3, Receptor-type tyrosine-protein phosphatase C (Homo sapiens, UniProt P08575); test: Inhibition of His-tagged CD45 (unknown origin) expressed in Escherichia coli BL21 cells using para-nitrophenyl phosphate as substrate incubated for 5 to 10 mins by microplate reader based spectrophotometric analysis
T3 sequence (P08575 whole entry): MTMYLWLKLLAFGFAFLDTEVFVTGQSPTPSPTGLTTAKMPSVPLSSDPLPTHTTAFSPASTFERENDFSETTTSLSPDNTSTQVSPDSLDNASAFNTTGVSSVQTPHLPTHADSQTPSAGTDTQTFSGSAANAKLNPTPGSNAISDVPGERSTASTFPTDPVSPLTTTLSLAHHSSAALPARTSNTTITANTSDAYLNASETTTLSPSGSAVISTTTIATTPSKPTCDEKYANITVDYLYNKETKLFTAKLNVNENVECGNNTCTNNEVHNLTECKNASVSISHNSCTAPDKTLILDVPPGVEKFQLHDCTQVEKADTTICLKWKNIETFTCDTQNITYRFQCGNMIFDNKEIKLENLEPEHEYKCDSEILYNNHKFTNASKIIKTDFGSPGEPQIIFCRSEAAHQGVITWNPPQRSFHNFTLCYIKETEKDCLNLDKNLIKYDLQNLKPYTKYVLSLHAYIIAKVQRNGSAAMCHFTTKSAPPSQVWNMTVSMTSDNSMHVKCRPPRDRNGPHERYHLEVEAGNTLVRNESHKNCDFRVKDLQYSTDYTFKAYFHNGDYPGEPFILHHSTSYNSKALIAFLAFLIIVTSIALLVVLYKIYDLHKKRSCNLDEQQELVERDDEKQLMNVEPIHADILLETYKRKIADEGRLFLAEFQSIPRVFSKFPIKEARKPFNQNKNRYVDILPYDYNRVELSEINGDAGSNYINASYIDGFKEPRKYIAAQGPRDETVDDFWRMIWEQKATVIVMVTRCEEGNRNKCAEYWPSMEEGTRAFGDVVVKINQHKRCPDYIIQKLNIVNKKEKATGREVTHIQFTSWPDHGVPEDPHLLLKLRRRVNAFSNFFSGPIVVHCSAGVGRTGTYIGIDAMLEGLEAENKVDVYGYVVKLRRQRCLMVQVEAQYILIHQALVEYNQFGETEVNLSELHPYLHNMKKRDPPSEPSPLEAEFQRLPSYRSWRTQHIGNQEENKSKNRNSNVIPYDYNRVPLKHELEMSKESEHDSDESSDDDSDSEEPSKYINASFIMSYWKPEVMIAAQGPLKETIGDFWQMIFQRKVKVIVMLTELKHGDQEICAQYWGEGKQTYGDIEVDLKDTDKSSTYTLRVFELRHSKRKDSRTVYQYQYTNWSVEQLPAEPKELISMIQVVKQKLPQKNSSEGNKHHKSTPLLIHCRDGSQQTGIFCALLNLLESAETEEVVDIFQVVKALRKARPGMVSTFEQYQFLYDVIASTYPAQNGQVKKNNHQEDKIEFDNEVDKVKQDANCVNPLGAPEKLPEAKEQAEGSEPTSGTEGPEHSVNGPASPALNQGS

[4] = molecular target: Receptor-type tyrosine-protein phosphatase mu (Homo sapiens, UniProt P28827); test: Inhibition of His-tagged PTPmu (unknown origin) expressed in Escherichia coli BL21 cells using para-nitrophenyl phosphate as substrate incubated for 5 to 10 mins by microplate reader based spectrophotometric analysis
Chain of Receptor-type tyrosine-protein phosphatase mu (P28827 whole entry, the tested form may be a part): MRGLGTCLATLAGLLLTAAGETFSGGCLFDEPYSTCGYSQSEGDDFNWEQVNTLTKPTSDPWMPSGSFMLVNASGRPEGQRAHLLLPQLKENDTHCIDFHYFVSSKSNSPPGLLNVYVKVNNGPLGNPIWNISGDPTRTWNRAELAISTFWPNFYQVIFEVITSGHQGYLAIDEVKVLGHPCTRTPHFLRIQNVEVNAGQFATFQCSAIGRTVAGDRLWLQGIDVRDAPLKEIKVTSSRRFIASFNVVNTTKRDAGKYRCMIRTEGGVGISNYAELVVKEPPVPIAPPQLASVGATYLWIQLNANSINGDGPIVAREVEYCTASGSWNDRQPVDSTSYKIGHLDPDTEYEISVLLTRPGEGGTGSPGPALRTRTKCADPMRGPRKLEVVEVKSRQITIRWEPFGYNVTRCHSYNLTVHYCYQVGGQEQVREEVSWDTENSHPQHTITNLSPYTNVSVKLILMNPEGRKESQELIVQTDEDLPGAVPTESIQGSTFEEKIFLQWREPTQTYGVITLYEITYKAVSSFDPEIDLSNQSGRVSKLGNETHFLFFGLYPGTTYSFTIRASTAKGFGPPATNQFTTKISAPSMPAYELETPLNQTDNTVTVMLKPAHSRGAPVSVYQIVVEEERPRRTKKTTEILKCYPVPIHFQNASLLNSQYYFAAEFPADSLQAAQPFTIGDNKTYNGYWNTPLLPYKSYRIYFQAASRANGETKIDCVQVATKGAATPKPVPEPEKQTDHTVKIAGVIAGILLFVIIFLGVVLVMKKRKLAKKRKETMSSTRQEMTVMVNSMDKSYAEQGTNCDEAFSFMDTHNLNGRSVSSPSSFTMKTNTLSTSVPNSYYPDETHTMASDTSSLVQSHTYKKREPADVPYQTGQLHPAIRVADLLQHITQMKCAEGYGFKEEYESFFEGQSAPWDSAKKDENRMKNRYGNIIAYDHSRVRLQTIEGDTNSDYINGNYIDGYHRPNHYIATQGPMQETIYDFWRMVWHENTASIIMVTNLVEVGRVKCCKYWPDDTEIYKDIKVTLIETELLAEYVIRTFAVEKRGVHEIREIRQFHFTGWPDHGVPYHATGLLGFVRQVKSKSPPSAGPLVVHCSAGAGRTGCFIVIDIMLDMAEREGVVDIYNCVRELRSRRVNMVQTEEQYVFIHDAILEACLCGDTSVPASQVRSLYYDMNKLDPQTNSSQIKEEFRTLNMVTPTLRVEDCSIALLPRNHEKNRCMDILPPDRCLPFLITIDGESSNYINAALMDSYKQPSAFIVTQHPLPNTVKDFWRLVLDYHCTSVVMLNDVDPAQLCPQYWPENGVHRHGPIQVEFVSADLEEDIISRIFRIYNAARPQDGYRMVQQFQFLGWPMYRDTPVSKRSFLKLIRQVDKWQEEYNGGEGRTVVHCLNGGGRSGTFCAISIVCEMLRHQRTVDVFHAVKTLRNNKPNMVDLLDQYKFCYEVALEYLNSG

[5] = molecular target: T4, RNA polymerase II subunit A C-terminal domain phosphatase SSU72 (Homo sapiens, UniProt Q9NP77); test: Inhibition of His-tagged SSu72 (unknown origin) expressed in Escherichia coli BL21 cells using para-nitrophenyl phosphate as substrate incubated for 5 to 10 mins by microplate reader based spectrophotometric analysis
T4 sequence (Q9NP77 whole entry): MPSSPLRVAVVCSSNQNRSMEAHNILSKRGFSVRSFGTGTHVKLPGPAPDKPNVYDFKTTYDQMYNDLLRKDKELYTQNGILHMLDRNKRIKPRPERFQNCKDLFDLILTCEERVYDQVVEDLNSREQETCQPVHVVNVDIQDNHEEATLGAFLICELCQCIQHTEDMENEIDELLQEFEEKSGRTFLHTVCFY

[6] = Inhibition of His-tagged PTP-H1 (unknown origin) expressed in Escherichia coli BL21 cells using para-nitrophenyl phosphate as substrate incubated for 5 to 10 mins by microplate reader based spectrophotometric analysis; set-up: species or system Homo sapiens
Procedure, shortened: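 Enzyme at 5-20 nM was added to substrate plus a range of inhibitor concentrations and run 5-10 min at room temperature. Quenched with 5N NaOH and p-nitrophenol read at 405 nm (ε 18,000 M-1cm-1), with a no-enzyme background correction. IC50 from curve fitting.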

[7] = molecular target: T2, Low molecular weight phosphotyrosine protein phosphatase; test: Competitive inhibition of His-tagged LMW-PTP isoform A (unknown origin) expressed in Escherichia coli BL21 cells using para-nitrophenyl phosphate as substrate by Lineweaver-Burk plot analysis
Procedure, shortened: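 Recombinant enzyme Ni-NTA purified (Tris pH 7.8, 500 mM NaCl, 250 mM imidazole elution), then Sephadex G75. pNPP hydrolysis in 50 mM 3,3-dimethylglutarate, pH 7.0, 25 °C. Enzyme added last to mixes of varied pNPP and inhibitor concentrations, 5-10 min, NaOH quench. p-nitrophenol read at 405 nm (ε 18,000 M-1cm-1), no-enzyme blank subtracted. Ki fitted by enzyme-kinetics regression.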

SMILES: O=C(Nc1cc(C(F)(F)F)cc(C(F)(F)F)c1)C(c1ccccc1)S(=O)(=O)O (configuration not stated)
- IC50 [1]: > 200 µM
- IC50 [2]: 6.39 µM
- IC50 [3]: > 200 µM
- IC50 [4]: > 200 µM
- IC50 [5]: 83 µM
- IC50 [6]: > 200 µM

SMILES: O=C(Nc1ccc(-n2ccnc2)cc1)C(c1ccccc1)S(=O)(=O)O (configuration not stated)
- IC50 [1]: > 100 µM
- IC50 [3]: > 100 µM
- IC50 [4]: > 100 µM
- IC50 [5]: > 100 µM
- IC50 [6]: > 100 µM

SMILES: O=C(Nc1ccc(OCc2ccccc2)c(Cl)c1)C(c1ccccc1)S(=O)(=O)O (configuration not stated)
- IC50 [1]: > 200 µM
- IC50 [3]: > 200 µM
- IC50 [4]: > 200 µM
- IC50 [6]: > 200 µM

SMILES: Cc1c(Br)cc(NC(=O)C(c2ccccc2)S(=O)(=O)O)cc1Br (configuration not stated)
- IC50 [1]: > 200 µM
- IC50 [3]: > 200 µM
- IC50 [4]: > 200 µM
- IC50 [5]: > 200 µM
- IC50 [6]: > 200 µM

SMILES: O=C(Nc1nc2ccc([N+](=O)[O-])cc2s1)C(c1ccccc1)S(=O)(=O)O (configuration not stated)
- IC50 [1]: > 100 µM
- IC50 [2]: 2.1 µM
- IC50 [3]: > 100 µM
- IC50 [4]: > 100 µM
- IC50 [5]: > 100 µM
- IC50 [6]: > 100 µM
- Ki [7]: 1 µM

Source: ChEMBL document CHEMBL4715770, “Inhibition of Low Molecular Weight Protein Tyrosine Phosphatase by an Induced-Fit Mechanism” (J Med Chem, 2016)
